Compound activity: PubChem BioAssay, several laboratories
NALP1 yeast inh: blocks the NALP1 inflammasome reconstituted in yeast; S. cerevisiae NALP1/ASC/caspase-1 growth, X-gal OD620, 72 h; 0.61% of 280,000 active; inhibition, % at 10 µM; in the data active = inhibition mostly above about 24%, no sharp cut-off; inactive = mostly below about 32%
DNA FID counter: fluorescent intercalator displacement, NS3 helicase counter-screen. 0.17% of 290,000 active. DNA fluorescent intercalator displacement, fluorescence. inhibition, % at 7.9 µM; in the data active = inhibition above about 37%;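 note: 0% = vehicle and 100% = reference compound; higher means more ethidium bromide displaced from hairpin DNA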
Mot1-301 SUMO: SUMOylation pathway inhibition by Mot1-301 growth rescue; S. cerevisiae Mot1-301 growth rescue, ATP luminescence, 38.5C; percent above DMSO median, 100 means doubled; 1% of 320,000 active; growth rescue, % at 18.8 µM;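 active = every valid replicate shows activation above 250% relative to neutral control wells; inactive = the rest, any valid replicate at or below 250%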;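 note: OY570 slx delta 5 strain wells were the positive control but not used for scaling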
UBC9 SUMO inh: blocks human SUMOylation mediated by UBC9; AID 2006; inhibition, % at 35 µM; 0.36% of 290,000 active; HTRF SUMOylation assay, SAE1/SAE2 + UBC9, in vitro; P63279; in the data active = inhibition above about 50%, passing the limit was not always enough
Target sequence (P63279 whole entry, looked up): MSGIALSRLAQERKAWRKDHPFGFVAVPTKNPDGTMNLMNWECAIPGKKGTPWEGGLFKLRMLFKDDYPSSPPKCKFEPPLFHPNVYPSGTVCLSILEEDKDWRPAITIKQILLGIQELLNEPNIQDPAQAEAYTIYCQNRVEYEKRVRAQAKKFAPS
IMP-1 inh-1: blocks Pseudomonas aeruginosa IMP-1 metallo-beta-lactamase; purified IMP-1, nitrocefin hydrolysis, epi-absorbance fluorescence; inhibition, % at 5.6 µM; 0.45% of 290,000 active;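 active = inhibition above the mean plus 3 SD of all compounds in the same screening run, cut at about 4.5% in these data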;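 note: 0% = IMP-1 with DMSO and 100% = DMSO wells lacking enzyme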
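Material – recombinant IMP-1 enzyme, purified · Amount – IMP-1 0.2 nM before substrate addition · Medium – HEPES buffer pH 7.1 with ZnSO4 and Brij 35 · Timing – 25 °C, 15 min preincubation, 25 min reaction · Measured by – plate fluorescence quenching by hydrolysis product, ex 480/em 530 nm · Read-out – percent enzyme inhibition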
VIM-2 inh: blocks Pseudomonas aeruginosa VIM-2 metallo-beta-lactamase; purified VIM-2, nitrocefin hydrolysis, epi-absorbance fluorescence; 0.89% of 290,000 active; inhibition, % at 5.6 µM;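 active = inhibition above the mean of all tested compounds plus 3 SD, cutoff set per screening run, cut at about 7.5% in these data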;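 note: red hydrolysis product quenches plate fluorescence so inhibitors raise well fluorescence; 0% = enzyme with DMSO and 100% = DMSO without enzyme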
IMP-1 inh-2: blocks IMP-1 metallo-beta-lactamase in VIM-2 selectivity screen; AID 1856; 1,300 tested, under 10 active; shares compounds with VIM-2 inh; purified IMP-1, nitrocefin hydrolysis, epi-absorbance fluorescence; inhibition, % at 5.6 µM; call rule not given here;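 note: 0% = enzyme with vehicle and 100% = vehicle without enzyme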
VIM-2 FRET ctr: inhibits VIM-2 in FRET assay to exclude epi-absorbance artifacts; shares compounds with VIM-2 inh; purified VIM-2, CCF2 FRET substrate hydrolysis; inhibition, % at 5.6 µM; 23% of 1,300 active; AID 1857;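 active = inhibition above the mean of all tested compounds plus 3 SD, cut at about 19% in these data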;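 note: 0% = VIM-2 plus DMSO and 100% = no enzyme wells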
TEM-1 counter-1: TEM-1 inhibition, counter-screen for VIM-2 inhibitors; shares compounds with VIM-2 inh; Purified TEM-1, nitrocefin hydrolysis, epi-absorbance fluorescence; inhibition, % at 5.6 µM; 3% of 1,300 active;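 active = inhibition above that campaign's mean inhibition plus 3 SD, cut at about 0.46% in these data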;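 note: 0% = TEM-1 with DMSO and 100% = TEM-1 with 100 µM potassium clavulanate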
Target sequence (P62593 whole entry, looked up): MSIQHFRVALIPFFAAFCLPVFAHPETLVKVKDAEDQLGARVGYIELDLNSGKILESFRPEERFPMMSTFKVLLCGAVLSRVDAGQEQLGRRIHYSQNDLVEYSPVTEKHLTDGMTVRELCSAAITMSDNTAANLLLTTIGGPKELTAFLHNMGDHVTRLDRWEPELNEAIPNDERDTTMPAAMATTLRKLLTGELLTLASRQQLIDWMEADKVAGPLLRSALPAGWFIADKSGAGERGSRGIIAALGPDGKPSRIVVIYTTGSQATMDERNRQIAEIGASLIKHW
VIM-2 inh conf: confirmation of P. aeruginosa VIM-2 metallo-beta-lactamase inhibitors; purified VIM-2, nitrocefin hydrolysis, epi-absorbance; inhibition, % at 5.6 µM; 96% of 1,300 active; shares compounds with VIM-2 inh;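 active = inhibition of the VIM-2 beta-lactamase enzyme above about 11% from the earlier first-round screen, limit read from the data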;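 note: 0% = VIM-2 with DMSO and 100% = buffer wells without enzyme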
VIM-2 confirm: VIM-2 inhibition, confirmation assay; shares compounds with IMP-1 inh-1; purified VIM-2 enzyme, nitrocefin absorbance; inhibition, % at 5.6 µM; 73% of 200 active; AID 1860; in the data active = inhibition above about 8%;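 note: 0% = enzyme with vehicle and 100% = no enzyme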
TEM-1 counter-2: blocks E. coli TEM-1 beta-lactamase, VIM-2 IMP-1 counter-screen; AID 2184; 50% of 200 active; shares compounds with IMP-1 inh-1; inhibition, % at 5.6 µM; nitrocefin absorbance inhibition; in the data active = inhibition above about 0.66%
IMP-1 inh conf: confirmation of P. aeruginosa IMP-1 metallo-beta-lactamase inhibitors; shares compounds with IMP-1 inh-1; purified IMP-1 enzyme, absorbance substrate hydrolysis; inhibition, % at 5.6 µM; 60% of 200 active; in the data active = inhibition above about 4.9%;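 note: 0% = enzyme with vehicle and 100% = vehicle without enzyme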
* marks the source's active call; other numbers are inactive results; . = not tested or not shown. Hits are enriched below; roughly 2.9% of the tested compounds scored in any of these assays.

SMILES	NALP1 yeast inh	DNA FID counter	Mot1-301 SUMO	UBC9 SUMO inh	IMP-1 inh-1	VIM-2 inh	IMP-1 inh-2	VIM-2 FRET ctr	TEM-1 counter-1	VIM-2 inh conf	others
O=C(NCc1ccc2c(c1)OCO2)c1cc2ccccc2oc1=O	28.1	1.9	-2.8	-1.8	-1.2	-2.0	.	.	.	.
CN1C(=O)/C(=C\c2ccc(N(C)C)cc2)OC1=S	12.4	-0.6	-16.4	17.9	9.5*	8.0*	.	.	.	.	VIM-2 confirm=8.3*;TEM-1 counter-2=18.1*;IMP-1 inh conf=6.1*
O=C1C(=O)N(Cc2cccnc2)C(c2ccccn2)/C1=C(/O)c1ccc(F)cc1 (centres undefined)	9.5	0.8	-8.8	19.9	-2.5	52.1*	-2.4	75.7*	-6.1	68.9*
CCOC(=O)c1cc(-c2ccc(/C=N\n3cnnc3)o2)ccc1Cl	13.1	-16.9	-6.0	10.2	-0.3	57.0*	-2.7	-3.5	-5.9	77.8*
COc1cccc(C(=O)Nc2sc(C(C)C)cc2C(N)=O)c1OC	.	-16.2	-11.9	-0.7	-0.7	-0.3	.	.	.	.
CC(/C=N/n1c(-c2ccccn2)n[nH]c1=S)=C\c1ccccc1	6.9	-1.9	0.9	14.3	-3.8	1.7	.	.	.	.
Oc1[nH]c2ccccc2c1C=Nc1ccccc1	7.9	-4.7	0.1	5.3	-1.0	12.3*	-1.7	25.0*	-4.2	21.0*
CC(/C=N/n1c(-c2ccco2)n[nH]c1=S)=C\c1ccccc1	28.0	-21.6	10.6	13.0	-3.0	13.3*	-3.3	39.6*	-7.2	23.3*
COc1cc(Br)cc2cc(C(=O)OC3CCN(C)CC3)c(=O)oc12	.	9.0	-16.5	.	-1.4	13.7*	-2.6	0.7	-6.0	21.5*
C/C(=N\Nc1ncnc2sc(C)c(C)c12)c1ccccn1	-3.8	-13.4	-14.9	-13.2	12.7*	13.7*	.	.	.	.	VIM-2 confirm=38.3*;TEM-1 counter-2=7.1*;IMP-1 inh conf=3.7
COc1ccc(N(C(=O)Cn2nnc(-c3ccc(C)o3)n2)C(C(=O)NC2CCCC2)c2ccncc2)cc1 (centres undefined)	12.7	-36.3	-8.3	6.3	-3.7	-2.0	.	.	.	.
C=CCn1c(=N)c(C(=O)OCC)cc2c(=O)n3cccc(C)c3nc21	.	12.7	-12.5	.	-2.7	13.5*	-3.3	-43.9	-4.5	26.2*
CN(C)S(=O)(=O)c1cccc(NC(=S)N/N=C/c2ccco2)c1	-7.8	-11.3	-9.3	7.5	-2.7	0.8	.	.	.	.
COc1cc(NC(=O)NS(=O)(=O)c2ccc(C)cc2)cc(OC)c1	32.3	-3.4	3.1	10.7	-3.1	-2.0	.	.	.	.
Cc1cc(C)nc(/N=C(\N)Nc2ccc(OCc3ccccc3)cc2)n1	-5.3	20.3	82.0	10.3	-2.2	-2.0	.	.	.	.
CCc1nnc2c(N(C)C)nc3ccccc3n12	12.6	-1.9	-1.2	-1.0	-0.5	16.3*	-3.0	-1.7	-6.5	31.2*
CCN(CC)c1ccc(/C=C(\C#N)C(=O)NCc2ccco2)cc1	31.2	-19.0	6.3	-12.1	5.3*	18.0*	.	.	.	.	VIM-2 confirm=-3.0;TEM-1 counter-2=-5.6;IMP-1 inh conf=-3.7
CCN(CC)c1nc(Oc2ccc(C(=O)NN)cc2)nc(Oc2ccc(C(=O)NN)cc2)n1	3.1	-40.5	-17.0	13.4	-2.5	70.5*	-4.5	7.6	-7.5	81.7*
